Source: article PMC5405180 (EBioMedicine, 2017)
Where a SMILES comes first, the peptide text is derived from it. The star is where a group is joined. Cbz = O=C(OCc1ccccc1)*

Experiments:
[1] = test system: NFAT5; test: NFAT5-dependent GFP reporter assay; assay type: cell-based, murine; conditions: for IC50: Mus musculus, RAW264.7, read-out: IC50, NFAT5-dependent reporter activity
In short: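 Cells were stimulated with LPS (1 μg/ml) for 20 h alongside graded test compound or BBR. GFP was read by flow cytometry and expressed as % ΔMFI = (treated MFI − untreated MFI) × 100 / untreated MFI.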

[2] = test system: ROS; test: ROS production by flow cytometry; assay type: cell-based, murine; conditions: RAW 264.7, LPS 1 µg/ml, KRN2 0.8 µM
[3] = test system: NFAT5; test: LPS-induced NFAT5 expression and nuclear translocation; assay type: cell-based, murine
[4] = molecular target: NF-κB p65 binding to the Nfat5 promoter (Mus musculus, UniProt Q04207); test: ChIP assay; assay type: cell-based, murine; conditions: RAW 264.7, 1 μM, LPS 1 μg/ml 12 h
In short: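 RAW 264.7 cells were pretreated with test compound (1 μM) for 1 h, then given LPS (1 μg/ml) for 12 h. Cells were fixed in 1% formaldehyde for 10 min at 37 °C, nuclei isolated and chromatin sonicated, with an input aliquot kept. Immunoprecipitation used anti-p65. DNA was extracted with phenol/chloroform, ethanol-precipitated and PCR-amplified with Nfat5 promoter primers; Nfat5 exon primers served as negative control. Three independent experiments.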

[5] = test system: ELK; test: ELK promoter reporter assay; assay type: cell-based; conditions: 1 µM test compound
[6] = test system: RAW 264.7 cells; test: NO production; assay type: cell-based, murine; conditions: RAW 264.7, LPS 1 μg/ml 24 h, Griess assay
In short: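 RAW 264.7 macrophages were kept in RPMI 1640 with 10% FBS. Cells were preincubated for 1 h with graded test compound, then stimulated with LPS (1 μg/ml) for 24 h. Supernatant was mixed with an equal volume of Griess reagent for 15 min at room temperature to give nitrite. Three independent experiments, each in triplicate, mean ± SD.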

[7] = test system: NFAT1; test: NFAT promoter reporter assay; assay type: cell-based, human; conditions: HEK293 cells stimulated with PMA, 1 μM
[8] = molecular target: NF-κB p65 binding to Nfat5 promoter 1 (Homo sapiens, UniProt Q04206); test: Electrophoretic mobility shift assay; conditions: recombinant p65 400 ng; KRN2 5, 20, 50 μM; MG132 20 μM
[9] = test system: murine splenocytes; test: LPS-stimulated murine splenocytes; assay type: cell-based; conditions: total splenocytes of mice, LPS 1 μg/ml 24 h, 0.8 μM
[10] = test system: CREB; test: CREB promoter reporter assay; assay type: cell-based; conditions: 1 µM test compound
[11] = test system: mice with collagen-induced arthritis (CIA); test: Collagen-induced arthritis; assay type: in vivo
[12] = test system: adjuvant-induced arthritis (AIA) in mice; test: Adjuvant-induced arthritis; assay type: in vivo
In short: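 AIA induced in 8-week-old C57BL/6 mice with 2 mg CFA given intradermally. Test compound was given at 3 mg/kg i.p. daily for 2 weeks, with PBS as vehicle. Ankle and footpad thickness were tracked over the 2 weeks (6 mice/group, mean ± SD). Joints were fixed in […] for 1 day and decalcified in 5% formic acid for 2 weeks. Sections were blocked with 10% goat serum, then stained overnight at 4 °C with anti-F4/80 (1/50), biotinylated anti-rabbit IgG, streptavidin-peroxidase and DAB.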

[13] = test system: murine peritoneal macrophages; test: High salt-stimulated murine peritoneal macrophages; assay type: cell-based; conditions: NaCl 45 mM 6 h, 0.8 μM
[14] = test system: NFAT5; test: High salt-induced NFAT5 and tonicity-inducible gene expression in RAW 264.7; assay type: cell-based, murine; conditions: for high salt-induced increase in NFAT5 mRNA and protein: RAW 264.7, NaCl 45 mM 12 h, KRN2 1 μM, SB203580 5 μM
[15] = test system: NFAT5 promoter; test: Nfat5 promoter GFP reporter assay; assay type: cell-based, murine; conditions: RAW 264.7, 1 μM
In short: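 RAW 264.7 cells carried a GFP reporter containing two NF-κB binding sites from upstream of the Nfat5 gene. Cells were preincubated with test compound (1 μM) for 1 h, then stimulated for 20 h with either LPS (1 μg/ml) or NaCl (45 mM). GFP was measured by flow cytometry as % ΔMFI relative to untreated cells. Three independent experiments.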

[16] = test system: RAW 264.7 macrophages; test: Pro-inflammatory NFAT5 target gene expression in LPS-stimulated RAW 264.7; assay type: cell-based, murine
[17] = test system: NF-κB p65; test: p65 phosphorylation/translocation and IκB degradation; assay type: cell-based, murine; conditions: RAW 264.7, LPS 1 µg/ml
In short: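 RAW 264.7 cells were incubated in cytoplasmic lysis buffer for 15 min on ice and centrifuged; the supernatant was taken as the cytosolic fraction. The pellet was taken up in nuclear lysis buffer and spun for 20 min at 12,000 rpm. Fractions were run on SDS-PAGE, transferred to nitrocellulose and probed for p65, with NMP p84 and α-tubulin as fraction markers, using ECL detection. Whole-cell lysates were prepared in RIPA buffer for 15 min at 4 °C and protein measured by Bradford assay.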

[18] = test system: p38 MAPK; test: p38 MAPK activity; assay type: cell-based; conditions: RAW 264.7, LPS 1 µg/ml, KRN2 0.8 µM
[19] = test system: murine peritoneal macrophages; test: LPS-stimulated murine peritoneal macrophages; assay type: cell-based; conditions: 0.8 μM
[20] = Pharmacokinetic profile in rats; assay type: in vivo; conditions: rat
In short: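 Rats were dosed intravenously or orally and plasma concentration–time profiles were obtained. Half-life came from the oral profile. Oral bioavailability (F%) was calculated from oral versus intravenous exposure.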

[21] = test system: splenocytes of CIA mice; test: LPS-stimulated splenocytes from treated CIA mice; assay type: in vivo; conditions: splenocytes of CIA mice treated orally, LPS 1 μg/ml 24 h
In short: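 CIA was induced in mice by CII/CFA immunization with a CII/IFA boost. Mice received oral test compound at 15 or 60 mg/kg on alternate days, or vehicle. Splenocytes from these mice were cultured with LPS (1 μg/ml) for 24 h.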

[22] = 3 mg/kg peritoneally, versus vehicle

Sequence of NF-κB p65 binding to Nfat5 promoter 1 (Q04206 whole entry): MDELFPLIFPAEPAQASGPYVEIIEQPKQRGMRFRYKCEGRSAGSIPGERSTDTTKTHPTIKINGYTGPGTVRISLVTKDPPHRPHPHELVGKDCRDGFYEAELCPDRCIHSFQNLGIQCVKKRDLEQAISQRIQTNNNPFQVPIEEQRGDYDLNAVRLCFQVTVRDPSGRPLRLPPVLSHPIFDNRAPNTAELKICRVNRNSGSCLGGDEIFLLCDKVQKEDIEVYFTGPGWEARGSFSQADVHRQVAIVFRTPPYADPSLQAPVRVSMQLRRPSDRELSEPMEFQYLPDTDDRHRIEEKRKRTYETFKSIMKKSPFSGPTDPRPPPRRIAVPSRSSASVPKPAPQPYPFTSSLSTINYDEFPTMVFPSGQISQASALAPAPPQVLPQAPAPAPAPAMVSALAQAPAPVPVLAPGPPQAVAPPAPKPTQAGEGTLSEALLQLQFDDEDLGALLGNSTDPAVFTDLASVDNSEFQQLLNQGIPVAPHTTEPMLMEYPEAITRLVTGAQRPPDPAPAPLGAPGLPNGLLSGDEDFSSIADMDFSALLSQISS
Sequence of NF-κB p65 binding to the Nfat5 promoter (Q04207 whole entry): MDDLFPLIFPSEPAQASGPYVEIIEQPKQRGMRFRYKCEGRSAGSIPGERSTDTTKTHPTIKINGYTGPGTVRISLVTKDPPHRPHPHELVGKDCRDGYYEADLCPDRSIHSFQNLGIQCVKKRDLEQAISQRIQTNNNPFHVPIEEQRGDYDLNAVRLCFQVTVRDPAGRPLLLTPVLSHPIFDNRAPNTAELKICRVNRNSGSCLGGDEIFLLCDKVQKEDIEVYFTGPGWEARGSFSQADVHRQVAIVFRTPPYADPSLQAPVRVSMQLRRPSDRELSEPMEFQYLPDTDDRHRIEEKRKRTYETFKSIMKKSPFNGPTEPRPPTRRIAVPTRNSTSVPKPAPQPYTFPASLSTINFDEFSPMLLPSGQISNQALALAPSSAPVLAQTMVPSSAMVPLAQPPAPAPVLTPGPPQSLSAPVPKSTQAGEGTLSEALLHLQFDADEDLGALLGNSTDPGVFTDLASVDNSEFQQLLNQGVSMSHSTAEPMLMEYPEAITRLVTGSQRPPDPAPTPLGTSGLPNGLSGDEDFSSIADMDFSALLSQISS

## COc1ccc2cc3[n+](cc2c1OC)CCc1cc2c(cc1-3)OCO2 [Berberine, reference compound]
[1]
  IC50: 4000 nM

## COc1ccc2c(Cc3ccccc3F)c3[n+](cc2c1OC)CCc1cc2c(cc1-3)OCO2.[Br-] [KRN2, 13-(2-Fluorobenzyl)-9,10-dimethoxy-5,6-dihydro-[1,3]dioxolo[4,5-g]isoquinolino[3,2-a]isoquinolin-7-ium bromide]
[2]
  ROS: neither ROS nor p38 MAPK activity was affected
[1]
  IC50: 100 nM
[1]; ratio of IC50 values, KRN2 versus BBR
  anti-NFAT5 activity relative to BBR: 40 times
[3]; RAW 264.7, 0.8 μM, LPS 1 μg/ml
  LPS-induced NFAT5 mRNA and protein expression: nearly completely blocked
[3]; RAW 264.7, 0.8 μM, LPS 1 μg/ml 12 h
  translocation of NFAT5 into the nucleus: inhibited
[3]; RAW 264.7 macrophages, 0.5 μM, western blot
  LPS-stimulated increase in NFAT5 protein expression: significantly suppressed
[4]
  recruitment of NF-κB p65 to the Nfat5 promoter region: nearly completely eliminated
[5]
  ELK-dependent reporter (luciferase) activity: not suppressed
[6]
  NO production: dose-dependently lowered
[7]
  NFAT1-dependent reporter activity: only slightly inhibited
[8]
  NF-κB p65 binding to Nfat5 promoter 1: dose-dependently inhibited
[9]
  iNOS, IL-6, and TNF-α expressions: decreases
[10]
  CREB-dependent reporter (luciferase) activity: not suppressed
[11]; 3 mg/kg peritoneally every day for 3 weeks from day 21
  arthritis severity: significantly decreased
[11]; 3 mg/kg peritoneally, day 40
  serum levels of anti-type II collagen antibody, IL-6, and TNF-α: significantly decreased
[11]; [22]
  inflammatory cell infiltration, synovial hyperplasia, and joint destruction: limited degree
  number of anti-F4/80+ macrophages in joints: significantly lower
[11]; oral 3 mg/kg every other day for 3 weeks from day 21 (data not shown)
  CIA development: failed to suppress
[12]; 3 mg/kg peritoneally
  number of anti-F4/80+ cells infiltrated in joints: declined
[12]; 3 mg/kg peritoneally every day for 2 weeks, versus vehicle
  paw swelling (ankle and footpad diameter): significantly lower
[12]; [22]
  inflammatory cell infiltration, synovial hyperplasia, and joint destruction (H&E): lesser degrees
[13]
  high salt-induced increase in Nfat5 mRNA expression: neither mitigated
[14]
  high salt-induced increase in NFAT5 mRNA and protein: did not repress
[14]; RAW 264.7 stimulated with high salt (NaCl 45 mM 12 h), 0.8 μM
  mRNA expression levels of Ar and Bgt: had no effect
[15]; LPS 1 μg/ml 20 h
  LPS-induced NFAT5 promoter activity: specifically repressed
[15]; NaCl 45 mM 20 h
  high salt-induced NFAT5 promoter activity: failed to reduce
[16]; RAW 264.7, 0.8 μM, LPS 1 μg/ml
  mRNA and protein expression levels of IL-6, TNF-α, and GM-CSF: significantly decreased
[16]; RAW 264.7, LPS 1 μg/ml 24 h, western blot
  expression level of iNOS: dose-dependently lowered
[17]
  degradation of IκB: nor blocked
  phosphorylation and translocation of p65: neither influenced
[18]
  p38 MAPK activity: neither ROS nor p38 MAPK activity was affected
[19]
  LPS-stimulated increase in NFAT5 protein and mRNA: mitigated
[19]; LPS
  expression levels of Il6 and Tnf: decreased
[20]; oral administration
  plasma level after oral administration: not detectable

## COc1ccc2c(Cc3ccccc3F)c3n(c(=O)c2c1OC)CCc1cc2c(cc1-3)OCO2 [KRN5, 13-(2-Fluorobenzyl)-9,10-dimethoxy-5,6-dihydro-8H-[1,3]dioxolo[4,5-g]isoquinolino[3,2-a]isoquinolin-8-one]
[1]
  IC50: 750 nM
[21]
  NFAT5 expression in spleen cells stimulated by LPS: reduced
[11]; oral 60 mg/kg, methotrexate 5 mg/kg orally twice a week
  efficacy in suppressing arthritis compared to methotrexate: more potent
[11]; oral 15 and 60 mg/kg every other day for 3 weeks from day 21
  arthritis severity: dose-dependently mitigated
[11]; oral, day 44
  serum anti-type II collagen IgG: significantly decreased
[11]; oral, throughout the experiments (data not shown)
  side effects: no side effects were noted
[16]; RAW 264.7, 1 μM, LPS 1 μg/ml 24 h
  expressions of NFAT5, IL-6, MCP-1, and GM-CSF: inhibited
[20]; plasma, po
  half-life: > 8 h

## CC(C)C[C@@H](C=O)NC(=O)[C@H](CC(C)C)NC(=O)[C@H](CC(C)C)NC(=O)OCc1ccccc1 [MG132, reference compound] (Cbz-Leu-Leu-Leu-aldehyde)
[8]
  NF-κB p65 binding to Nfat5 promoter 1: did not affect it

## C[S+]([O-])c1ccc(-c2nc(-c3ccncc3)c(-c3ccc(F)cc3)[nH]2)cc1 (stereo not drawn) [SB253580, reference compound]
[14]
  high salt-induced increase in NFAT5 mRNA and protein: completely blocked
